ChEMBL document CHEMBL3612009, “Synthesis and structure-activity relationship study of a new series of antiparasitic aryloxyl thiosemicarbazones inhibiting Trypanosoma cruzi cruzain” (Eur J Med Chem, 2015)
Calls of active or inactive are those of the source. The rule behind the calls is not given here.

Legend:
[1] = test system: Trypanosoma cruzi; assay: Antiparasitic activity against epimastigotes of Trypanosoma cruzi Dm28c assessed as reduction of parasite count after 5 days; type: functional; details: 120 h
[2] = test system: Trypanosoma cruzi; assay: Antiparasitic activity against trypomastigotes of Trypanosoma cruzi Y assessed as reduction of parasite count after 24 hrs; type: functional
[3] = Cytotoxicity against BALB/c mouse splenocytes assessed as maximum non-toxic concentration by measuring [3H]-thymidine incorporation after 24 hrs by liquid scintillation counting; type: cell-based, Splenocyte
How it was run: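 BALB/c splenocytes, 5 x 10^6 cells/well, given compounds at 1.23, 3.7, 33.33 and 100 µg/mL, 1% DMSO final, triplicate; 24 h at 37 °C, 5% CO2. Then 1.0 µCi [3H]-thymidine added; cells harvested and counted by liquid scintillation. Highest non-cytotoxic concentration taken from % incorporation.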

[4] = test system: Trypanosoma cruzi; assay: Antitrypanosomal activity against amastigote and trypomastigote forms of Trypanosoma cruzi Tulahuen expressing beta-galactosidase gene infected in mouse L-929 cells assessed as inhibition of parasite growth after 7 days by colorimetric betagalactosidase assay; type: functional, organism-based; details: L929, 168 h
[5] = Cytotoxicity against mouse L929 cells assessed as cell viability after 96 hrs by alamarBlue assay; type: cell-based
How it was run: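 Uninfected L-929 cells at the same cell number and timing as the beta-galactosidase assay; increasing concentrations starting at the T. cruzi IC50, quadruplicate. After 96 h, alamarBlue added; absorbance at 570 and 600 nm read 6 h later. Viability as % reduction versus untreated; CC50 by linear interpolation.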

[6] = Selectivity index, ratio of CC50 for mouse L929 cells to IC50 for amastigote and trypomastigote forms of Trypanosoma cruzi Tulahuen; type: functional
How it was run: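 SI = CC50 in uninfected L-929 fibroblasts (alamarBlue, 96 h) divided by IC50 against intracellular amastigote/trypomastigote forms (beta-galactosidase assay, 7 days).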

[7] = target: Cruzipain (Trypanosoma cruzi) (UniProt P25779); assay: Inhibition of Trypanosoma cruzi catalytic activity of cruzain using Z-FR-AMC as substrate at 50 uM after 10 mins by fluorescence assay
[8] = target: Cruzipain (Trypanosoma cruzi, UniProt P25779); assay: Inhibition of Trypanosoma cruzi catalytic activity of cruzain using Z-FR-AMC as substrate after 10 mins by fluorescence assay
[9] = test system: Trypanosoma cruzi; assay: Antitrypanosomal activity against amastigote and trypomastigote forms of Trypanosoma cruzi Tulahuen expressing beta-galactosidase gene infected in mouse L-929 cells assessed as inhibition of parasite growth at 100 uM after 7 days by colorimetric betagalactosidase assay; type: functional; details: L929, 168 h
[10] = target: Cruzipain (Trypanosoma cruzi) (UniProt P25779); assay: Inhibition of Trypanosoma cruzi catalytic activity of cruzain using Z-FR-AMC as substrate at 100 uM after 10 mins by fluorescence assay
[11] = test system: Trypanosoma cruzi; assay: Antiparasitic activity against trypomastigotes of Trypanosoma cruzi Y assessed as induction of parasite death at 5 uM after 24 hrs using propidium iodide staining after 24 hrs by flow cytometry analysis; type: functional
How it was run: (§1)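 Y strain trypomastigotes (4x10^5) in RPMI-1640 with 10% FBS, exposed to test agent for 24 h at 37 °C, 5% CO2; then stained with propidium iodide and analysed by flow cytometry, at least 10,000 events. Read-out is % PI-positive cells versus untreated parasites; Triton X-100 as positive control. Two independent experiments, each concentration in duplicate.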

[12] = test system: Trypanosoma cruzi; assay: Antiparasitic activity against trypomastigotes of Trypanosoma cruzi Y assessed as induction of parasite death at 0.5 uM after 24 hrs using propidium iodide staining after 24 hrs by flow cytometry analysis; type: functional; how it was run: as §1

Chain of Cruzipain (P25779 whole entry): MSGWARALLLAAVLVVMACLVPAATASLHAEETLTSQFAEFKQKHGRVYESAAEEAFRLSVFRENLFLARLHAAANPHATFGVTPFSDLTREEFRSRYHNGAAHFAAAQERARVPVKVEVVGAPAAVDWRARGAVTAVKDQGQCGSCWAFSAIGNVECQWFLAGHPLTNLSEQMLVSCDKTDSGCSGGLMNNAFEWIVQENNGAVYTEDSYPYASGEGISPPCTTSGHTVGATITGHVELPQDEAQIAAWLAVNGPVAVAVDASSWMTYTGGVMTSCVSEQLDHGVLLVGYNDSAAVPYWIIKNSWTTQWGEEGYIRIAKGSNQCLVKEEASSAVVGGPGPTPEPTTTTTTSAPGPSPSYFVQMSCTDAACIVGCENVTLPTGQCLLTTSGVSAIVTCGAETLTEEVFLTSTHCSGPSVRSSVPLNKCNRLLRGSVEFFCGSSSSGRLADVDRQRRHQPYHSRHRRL
Chain of Cruzipain (Trypanosoma cruzi) (P25779 123-467 limits assumed): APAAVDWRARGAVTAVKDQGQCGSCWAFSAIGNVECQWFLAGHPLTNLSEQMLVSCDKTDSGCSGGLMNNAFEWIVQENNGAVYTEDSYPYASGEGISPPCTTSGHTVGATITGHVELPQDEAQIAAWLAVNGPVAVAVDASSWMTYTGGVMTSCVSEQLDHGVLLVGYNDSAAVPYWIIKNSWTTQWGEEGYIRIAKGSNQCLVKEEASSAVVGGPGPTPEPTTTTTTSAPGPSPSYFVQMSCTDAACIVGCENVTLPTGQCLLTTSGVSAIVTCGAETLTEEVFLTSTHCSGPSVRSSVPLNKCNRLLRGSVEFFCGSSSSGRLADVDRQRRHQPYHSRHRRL

| Compound | IC50 [1] [µM] | IC50 [4] [µM] | inhibition [7] [%] | inhibition [10] | CC50 [2] [µM] | MNTC at 24 h [3] [nM] | CC50 at 96 h [5] [µM] | Ratio CC50/IC50 [6] | IC50 [8] [µM] | inhibition at 100 µM [9] [%] | Activity [11] [%] | Activity [12] [%] |
| --- | --- | --- | --- | --- | --- | --- | --- | --- | --- | --- | --- | --- |
| C/C(=N\NC(N)=S)C(C)Oc1ccccc1-c1ccccc1 (configuration not stated) | – | – | – | inactive | – | – | – | – | – | – | – | – |
| CC(=O)Nc1ccc(OC(C)/C(C)=N/NC(N)=S)cc1 (configuration not stated) | – | – | – | inactive | – | – | – | – | – | – | – | – |
| NC(=S)N/N=C(/COc1ccc(Br)cc1)c1ccccc1 | 14.5 | 10.2 | 67.6 | – | 2.4 | 68600 | < 27.5 | <2.7 | – | > 70 | – | – |
| CC(=O)Nc1ccc(OC/C(=N\NC(N)=S)c2ccc(Br)cc2)cc1 | 15.6 | 43.2 | 80.7 | – | 3.5 | 2400 | 94.9 | 2.2 | – | > 70 | – | – |
| NC(=S)N/N=C(\COc1ccc(Cl)cc1)c1ccc(Br)cc1 | 4.6 | 11.2 | 73.6 | – | 5.7 | < 2500 | < 25.1 | <2.2 | – | > 70 | – | – |
| NC(=S)N/N=C(\COc1ccc(Cl)c(Cl)c1)c1ccc(Br)cc1 | 1.8 | 8.3 | 99.1 | – | 3 | < 2300 | 23.1 | 2.8 | 0.008 | > 70 | 44.9 | 2.3 |
| NC(=S)N/N=C(/COc1ccc(Br)cc1)c1cccc2ccccc12 | 7.5 | 4.8 | 73.6 | – | 14.7 | 2400 | 12.1 | 2.5 | – | > 70 | – | – |
| NC(=S)N/N=C(\COc1cccc(Br)c1)c1ccc(Br)cc1 | 3.9 | 149 | 81.3 | – | 6.2 | 2700 | > 180 | >1.2 | – | > 70 | – | – |
| NC(=S)N/N=C(\COc1ccc(-c2ccccc2)cc1)c1ccc(Br)cc1 | 4.1 | 76.6 | 63.7 | – | 12.3 | 22700 | 90.8 | 1.2 | – | > 70 | – | – |
| NC(=S)N/N=C(\COc1ccc(F)c(Cl)c1)c1ccc(Br)cc1 | 3.4 | 9 | 93.7 | – | 1.7 | 2400 | 48 | 5.3 | 0.07 | > 70 | 34 | 2.7 |

Second part, led by results:

| IC50 [1] [µM] | IC50 [4] [µM] | inhibition [7] [%] | inhibition [10] | Compound | CC50 [2] [µM] | MNTC at 24 h [3] [nM] | CC50 at 96 h [5] [µM] | Ratio CC50/IC50 [6] | IC50 [8] [µM] | inhibition at 100 µM [9] [%] | Activity [11] [%] | Activity [12] [%] |
| --- | --- | --- | --- | --- | --- | --- | --- | --- | --- | --- | --- | --- |
| 3.9 | 3.3 | 88.9 | – | NC(=S)N/N=C(/COc1ccc(Br)cc1)c1ccc(-c2ccccc2)cc1 | 2.1 | 2300 | 22.7 | 6.9 | 0.6 | > 70 | – | – |
| 3.6 | 14.8 | 67.5 | – | NC(=S)N/N=C(/COc1ccc(Br)cc1)c1ccc(Cl)cc1 | 5.3 | 12500 | 25.1 | 1.7 | – | > 70 | – | – |
| 2.2 | 25.1 | 51.8 | – | NC(=S)N/N=C(\COc1cccc(Cl)c1)c1ccc(Br)cc1 | 1.6 | 2500 | < 50.2 | <2 | – | > 70 | – | – |
| 3.7 | 7.9 | 70.9 | – | Cc1ccc(/C(COc2ccc(Br)cc2)=N\NC(N)=S)cc1 | 3.1 | 13200 | 13.2 | 1.7 | – | > 70 | – | – |
| 3.5 | 13.5 | 58.9 | – | NC(=S)N/N=C(\COc1ccccc1Cl)c1ccc(Br)cc1 | 6 | < 2500 | 25.1 | 1.9 | – | > 70 | – | – |
| 1.8 | 8.9 | 75.8 | – | COc1ccc(OC/C(=N\NC(N)=S)c2ccc(Br)cc2)cc1 | 3.7 | < 2500 | 102 | 11.4 | – | > 70 | – | – |
| 3.8 | 10.7 | 53.1 | – | NC(=S)N/N=C(/COc1ccc(Br)cc1)c1ccc(F)cc1 | 3.6 | 2600 | < 26.2 | <2.5 | – | > 70 | – | – |
| 3.1 | 11.9 | 38.7 | – | COc1ccc(/C(COc2ccc(Br)cc2)=N\NC(N)=S)cc1 | 5 | 2500 | < 25.4 | <2.1 | – | > 70 | – | – |
| 2.1 | 6.4 | 75.1 | – | CCc1ccc(OC/C(=N\NC(N)=S)c2ccc(Br)cc2)cc1 | 1.8 | 2600 | < 25.5 | <4 | – | > 70 | – | – |
| 1.8 | 15.7 | 84 | – | NC(=S)N/N=C(\COc1ccc(F)cc1)c1ccc(Br)cc1 | 3.1 | 2600 | 52.3 | 3.3 | 0.4 | > 70 | – | – |
| 3 | 5.4 | 61.8 | – | NC(=S)N/N=C(\COc1ccccc1)c1ccc(Br)cc1 | 6.6 | 137000 | 54.9 | 10.2 | – | > 70 | – | – |
